The species entered for assay [1] is Homo sapiens. Briefly: Poisoning activity at topoisomerase-2 (unknown origin) assessed as reduction in ATP-dependent decatenation of kinetoplast DNA by measuring linear DNA formation at 10 uM after 30 mins by ethidium bromide staining based UV trans-illumination assay. In outline: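 Topo II (5 units, set to decatenate about 100% of kDNA) with 200–300 ng kDNA in 20 μl containing 120 mM KCl, 50 mM Tris-HCl pH 8, 10 mM MgCl2, 0.5 mM DTT, 0.5 mM ATP and BSA. Incubated 30 min at 37 °C, then stopped with SDS plus proteinase K for 10 min at 37 °C. Products run on 1% agarose at 100 V for about 40 min, EtBr-stained and viewed under UV. Etoposide 10 μM served as positive control.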

The test system of a further assay is A549. Briefly: Cytotoxicity against human A549 cells after 48 hrs by MTT assay. The class given is functional, cell-based. The settings on record: A549, 48 h. The method, boiled down: (§1)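 MTT assay. Cells seeded at 1×10^4 per well in DMEM or MEM with 10% FBS and grown 24 h at 37 °C under CO2. Compounds added for 48 h, then MTT (5 mg/mL stock) for 4 h. Formazan dissolved in DMSO and read at 570 nm. IC50 is the average of three independent experiments.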

Assay [2] has as its system DU-145. Briefly: Induction of DNA damage in human DU145 cells after 24 hrs using propidium iodide stain by electrophoresis based fluorescence microscopic method. The class given is functional, cell-based. The method, boiled down:
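DU-145 cells seeded in 60 mm dishes, treated at 10 μM for 24 h alongside an untreated control. Slides were washed three times in 0.4 M Tris-HCl pH 7.5, electrophoresed 20 min at 40 V in 0.5% TBE pH 8, PI-stained 30 min, and imaged at 20x.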

Another assay concerns HT-29. Briefly: Cytotoxicity against human HT-29 cells after 48 hrs by MTT assay. The settings on record: HT-29, 48 h. The class given is functional, cell-based. The method, boiled down:
as §1

The next assay relates to MDA-MB-231. Briefly: Cytotoxicity against human MDA-MB-231 cells after 48 hrs by MTT assay. The class given is functional, cell-based. The following applies: MDA-MB-231, 48 h. The method, boiled down: as §1
Another assay has as its system HeLa. Briefly: Cytotoxicity against human HeLa cells after 48 hrs by MTT assay. The class given is functional, cell-based. In outline:
as §1

Assay [3] has as its system DU-145. The experiment in a line: Cytotoxicity against human DU145 cells after 48 hrs by MTT assay. The class given is functional, cell-based. The following applies: DU-145, 48 h. The method, boiled down: as §1
Another assay deals with HEK293. The experiment in a line: Cytotoxicity against HEK293 cells after 48 hrs by MTT assay. The settings on record: Homo sapiens, HEK293, 48 h. The class given is cell-based. The method, boiled down:
as §1

Assay [4] relates to Calf thymus DNA. Briefly: Binding affinity to calf thymus DNA by UV-Visible spectroscopic method. The settings on record: Bos taurus. The class given is nucleic-acid assay. In outline:
(§2)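 UV-visible absorption titration at 25 °C in […] cuvettes. Compound held at 25.0 μM (1 ml, 1 cm path), titrated with 5 μl additions of 25.0 μM CT-DNA in 100 mM Tris-HCl pH 7.0 until absorbance saturated. Spectra recorded 200–400 nm, using freshly prepared stocks.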

The test system of assay [5] is DU-145. The experiment in a line: Cell cycle arrest in human DU145 cells assessed as accumulation at sub-G1 phase at 1 uM after 48 hrs by propidium iodide staining based flow cytometry (reference value: 1.49%). The class given is functional.
The species named for assay [6] is Homo sapiens. Briefly: Inhibition of topoisomerase-2 (unknown origin) assessed as reduction in ATP-dependent decatenation of kinetoplast DNA at 10 uM after 30 mins by ethidium bromide staining based UV trans-illumination assay. In outline: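 kDNA decatenation, 20 μl reactions: 120 mM KCl, 50 mM Tris-HCl pH 8, 10 mM MgCl2, 0.5 mM DTT, 0.5 mM ATP, BSA, 200–300 ng kDNA, topo II 5 units. Incubated 37 °C for 30 min, stopped with SDS/proteinase K for 10 min at 37 °C. Products run on 1% agarose at 100 V and visualized by ethidium bromide under UV.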

Assay [7] relates to DU-145. Briefly: Cell cycle arrest in human DU145 cells assessed as accumulation at S-phase at 1 uM after 48 hrs by propidium iodide staining based flow cytometry (reference value: 24.99%). The class given is functional.
The subject of assay [8] is Calf thymus DNA. The experiment in a line: Binding affinity to calf thymus DNA assessed as hyperchromic effect […] by UV-Visible spectroscopic method. The class given is nucleic-acid assay. The following applies: Bos taurus. In outline: as §2
The subject of assay [9] is DU-145. Briefly: Induction of DNA damage in human DU145 cells at 10 uM after 24 hrs using propidium iodide stain by electrophoresis based fluorescence microscopic method. The class given is functional, cell-based. The method, boiled down: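 DU-145 cells treated at 10 μM for 24 h; about 25,000 cells embedded in agarose on slides. Electrophoresis 20 min at 40 V in 0.5% TBE pH 8. Propidium iodide stain 30 min; fluorescence imaging at 20x.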

For assay [10], the system named is Calf thymus DNA. The experiment in a line: Binding affinity to calf thymus DNA assessed as hypochromicity of positive CD band at 10 to 20 uM by CD spectroscopic method relative to control. The settings on record: Bos taurus. The class given is nucleic-acid assay. In outline: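 CD spectra of 10 μM CT-DNA in 100 mM Tris-HCl pH 7.0, alone and with 10.0 or 20 μM compound (1:1 and 1:2 DNA:complex). Recorded 200–350 nm in a 1 mm path cuvette and averaged over 3 scans.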

The test system of assay [11] is DU-145. The experiment in a line: Cell cycle arrest in human DU145 cells assessed as accumulation at G2/Mphase at 1 uM after 48 hrs by propidium iodide staining based flow cytometry (reference value: 21.71%). The class given is functional.
Assay [12] has as its system DU-145. Briefly: Cell cycle arrest in human DU145 cells assessed as accumulation at G0/G1 phase at 1 uM after 48 hrs by propidium iodide staining based flow cytometry (reference value: 51.28%). The class given is functional.
The subject of assay [13] is Calf thymus DNA. The experiment in a line: Binding affinity to calf thymus DNA assessed as hypochromic effect at 10 uM by fluorescence spectroscopic method. The class given is nucleic-acid assay. The following applies: Bos taurus. The method, boiled down:
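Fluorescence titration at 25 °C in an acid-washed 1 cm quartz cuvette. Compound held constant at 10 μM and titrated with CT-DNA in equal steps (multiples of 0.5 μM), with a spectrum after each addition. Excitation 230 nm, emission recorded up to 600 nm.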

Activity calls are given as the source filed them. The rule behind the calls is not given here.

As to `COc1cc([C@@H]2c3cc4c(cc3[C@@H](O[C@@H]3O[C@@H]5CO[C@@H](C)O[C@H]5[C@H](O)[C@H]3O)[C@H]3COC(=O)[C@H]23)OCO4)cc(OC)c1O` [ETOPOSIDE], the outcome in the assay filed under Homo sapiens [1] and in the assay on DU-145 [2] was Active. Besides, the IC50 came to 2.27 µM with A549, 1.64 µM in the assay on HT-29, 1.91 µM in the assay with MDA-MB-231 and 1.93 µM in the assay with HeLa.

Turning to `COc1cc(-c2nc(C(=O)N[C@@H]3c4cc5c(cc4[C@@H](c4cc(OC)c(OC)c(OC)c4)[C@H]4C(=O)OC[C@@H]43)OCO5)cc3c2[nH]c2ccccc23)cc(OC)c1OC`, the IC50 came to 40.3 µM in the assay with DU-145 [3]; 104 µM with A549; 168 µM in the assay with HEK293; 86.5 µM with HT-29; 58.8 µM in the assay with MDA-MB-231; 72.9 µM in the assay on HeLa.

For the molecule `COc1cc([C@@H]2c3cc4c(cc3[C@@H](NC(=O)c3cc5c([nH]c6ccccc65)c(-c5cccc(Cl)c5)n3)[C@H]3COC(=O)[C@H]23)OCO4)cc(OC)c1OC`, the IC50 was 2.41 µM with DU-145 [3]; 3.16 µM in the assay on A549; 131 µM in the assay on HEK293; 5.26 µM in the assay with HT-29; 3.29 µM in the assay on MDA-MB-231; 6.09 µM in the assay on HeLa.

In the assay on Calf thymus DNA [4], `COc1ccc(OC)c(-c2nc(C(=O)N[C@@H]3c4cc5c(cc4[C@@H](c4cc(OC)c(OC)c(OC)c4)[C@H]4C(=O)OC[C@@H]43)OCO5)cc3c2[nH]c2ccccc23)c1` gave a Kb of 1 ×10⁴ /M. The IC50 in the assay on DU-145 [3] was found to be 1.07 µM; in the assay on A549 it was 1.87 µM; in the assay with HEK293, 103 µM; with HT-29, 2.68 µM; in the assay with MDA-MB-231 it was 2.64 µM; in the assay on HeLa, 2.92 µM. The Activity in the assay on DU-145 [5] is 10.79%; in the assay on DU-145 [7] it was 41.44%; in the assay on DU-145 [11], 29.16%; with DU-145 [12], 18.69%. Further, the inhibition result in the assay filed under Homo sapiens [6] was “Active”. Further, the result with Calf thymus DNA [8], with DU-145 [9], with Calf thymus DNA [10] and with Calf thymus DNA [13] was Active.

Regarding `COc1ccc(-c2nc(C(=O)N[C@@H]3c4cc5c(cc4[C@@H](c4cc(OC)c(OC)c(OC)c4)[C@H]4C(=O)OC[C@@H]43)OCO5)cc3c2[nH]c2ccccc23)cc1OC`, the IC50 in the assay on DU-145 [3] was 9.16 µM; in the assay on A549 it was 12.7 µM; in the assay with HEK293 it was 89.8 µM; with HT-29 it was 14.3 µM; with MDA-MB-231, 15.5 µM; with HeLa it was 13.4 µM.

With `COc1cc([C@@H]2c3cc4c(cc3[C@@H](NC(=O)c3cc5c([nH]c6ccccc65)c(-c5cccc(F)c5)n3)[C@H]3COC(=O)[C@H]23)OCO4)cc(OC)c1OC`, the IC50 worked out at 48.4 µM with DU-145 [3]; 36.4 µM in the assay on A549; 104 µM in the assay with HEK293; 55.7 µM with HT-29; 80.4 µM in the assay with MDA-MB-231; 26.5 µM with HeLa.

Turning to `COc1ccccc1-c1nc(C(=O)N[C@@H]2c3cc4c(cc3[C@@H](c3cc(OC)c(OC)c(OC)c3)[C@H]3C(=O)OC[C@@H]32)OCO4)cc2c1[nH]c1ccccc12`, the IC50 was 1.41 µM in the assay on DU-145 [3]; 1.94 µM with A549; 107 µM in the assay on HEK293; 4.3 µM with HT-29; 2.69 µM in the assay on MDA-MB-231; 4.12 µM with HeLa.

With `COc1ccc(-c2nc(C(=O)N[C@@H]3c4cc5c(cc4[C@@H](c4cc(OC)c(OC)c(OC)c4)[C@H]4C(=O)OC[C@@H]43)OCO5)cc3c2[nH]c2ccccc23)cc1`, the IC50 with DU-145 [3] stood at 16.8 µM; in the assay with A549, 29.4 µM; in the assay on HEK293 it was 65 µM; in the assay on HT-29, 35.6 µM; in the assay with MDA-MB-231, 34 µM; in the assay with HeLa, 21.9 µM.

In the case of `COc1cc([C@@H]2c3cc4c(cc3[C@@H](NC(=O)c3cc5c([nH]c6ccccc65)c(-c5ccc(F)c(F)c5)n3)[C@H]3COC(=O)[C@H]23)OCO4)cc(OC)c1OC`, the Kb with Calf thymus DNA [4] amounted to 1 ×10⁴ /M. The IC50 turned out to be 1.14 µM in the assay on DU-145 [3]; 2.24 µM in the assay with A549; 106 µM in the assay with HEK293; 3.53 µM in the assay with HT-29; 2.9 µM with MDA-MB-231; 3.72 µM in the assay on HeLa. Also, the Activity in the assay with DU-145 [5] was 10.9%; with DU-145 [7] it was 39.65%; in the assay on DU-145 [11], 28.08%; in the assay on DU-145 [12], 18.41%. Also, in the assay filed under Homo sapiens [6], the inhibition result is “Active”. The outcome in the assay with Calf thymus DNA [8], in the assay on DU-145 [9], in the assay on Calf thymus DNA [10] and in the assay with Calf thymus DNA [13] was Active.

Regarding `COc1cc([C@@H]2c3cc4c(cc3[C@@H](NC(=O)c3cc5c([nH]c6ccccc65)c(-c5ccccc5)n3)[C@H]3COC(=O)[C@H]23)OCO4)cc(OC)c1OC`, the IC50 with DU-145 [3] amounted to 1.68 µM; with A549, 2 µM; with HEK293 it was 75 µM; with HT-29, 6.87 µM; with MDA-MB-231, 2.6 µM; in the assay with HeLa it was 5.26 µM.
